# Several values for one entry are separate records, joined by “and”; a condition that tells them apart may be missing. Identical values can stand only once.
# Key:
# 5-HT1A = molecular target: T1, 5-HT1A (Homo sapiens, UniProt P08908); assay: Radioligand competition binding assay
# T1 sequence (P08908 1-422): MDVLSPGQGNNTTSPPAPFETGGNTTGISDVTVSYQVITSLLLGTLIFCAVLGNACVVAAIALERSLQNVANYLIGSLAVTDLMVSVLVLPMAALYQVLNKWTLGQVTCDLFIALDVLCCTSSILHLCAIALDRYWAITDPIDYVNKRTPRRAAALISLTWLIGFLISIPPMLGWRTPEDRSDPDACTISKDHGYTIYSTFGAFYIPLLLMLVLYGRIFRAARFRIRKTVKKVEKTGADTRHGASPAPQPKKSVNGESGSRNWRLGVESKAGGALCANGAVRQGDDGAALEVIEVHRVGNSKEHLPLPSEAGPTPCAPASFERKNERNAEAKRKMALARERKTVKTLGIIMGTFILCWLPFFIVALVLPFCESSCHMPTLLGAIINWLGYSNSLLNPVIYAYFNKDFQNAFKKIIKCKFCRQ
# 5-HT1B = 5-HT1B (Homo sapiens, UniProt P28222); assay: Radioligand competition binding assay; conditions: read-out: Percent Inhibition of Binding 5-HT1B
# Procedure, shortened: (§1)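 Run by the NIMH PDSP as radioligand competition binding assays. The primary screen used 10 μM test compound and reported mean percent inhibition of radioligand binding (n=4); above 50% counted as significant. At those receptors, IC50 values came from non-linear regression of competition binding isotherms and were converted to Ki with the Cheng-Prusoff equation.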
# 5-HT1D [1] = molecular target: T2, 5-HT1D (Homo sapiens, UniProt P28221); assay: Radioligand competition binding assay
# Procedure, shortened: as §1
# 5-HT2A [2] = molecular target: T3, 5-HT2A (Homo sapiens, UniProt P28223); assay: Radioligand competition binding assay
# 5-HT2B [3] = molecular target: T4, 5-HT2B (Homo sapiens, UniProt P41595); assay: Radioligand competition binding assay
# 5-HT2C [4] = molecular target: T5, 5-HT2C (Homo sapiens, UniProt P28335); assay: Radioligand competition binding assay
# T5 sequence (P28335 33-458): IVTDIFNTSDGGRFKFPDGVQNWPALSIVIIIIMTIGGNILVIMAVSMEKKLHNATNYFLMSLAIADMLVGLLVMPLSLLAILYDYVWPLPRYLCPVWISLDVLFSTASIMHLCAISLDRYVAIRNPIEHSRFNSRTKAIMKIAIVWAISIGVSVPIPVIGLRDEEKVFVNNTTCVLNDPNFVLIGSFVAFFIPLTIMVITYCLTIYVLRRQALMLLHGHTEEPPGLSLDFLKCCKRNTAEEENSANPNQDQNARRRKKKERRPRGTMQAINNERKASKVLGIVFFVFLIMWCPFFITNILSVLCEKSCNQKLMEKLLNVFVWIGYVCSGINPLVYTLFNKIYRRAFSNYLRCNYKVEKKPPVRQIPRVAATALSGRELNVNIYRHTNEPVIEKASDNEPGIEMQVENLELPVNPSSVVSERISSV
# 5-HT3 = 5-HT3 (Homo sapiens, UniProt P46098); assay: Radioligand competition binding assay; conditions: read-out: Percent Inhibition of Binding 5-HT3
# Procedure, shortened: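 Run by the NIMH PDSP as a radioligand competition binding primary screen. Test compounds were applied at 10 μM, and the read-out was mean percent inhibition of radioligand binding (n=4).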
# 5-HT5A = 5-HT5A (Homo sapiens, UniProt P47898); assay: Radioligand competition binding assay
# Procedure, shortened: as §1
# 5-HT6 = 5-HT6 (Homo sapiens, UniProt P50406); assay: Radioligand competition binding assay
# Procedure, shortened: as §1
# 5-HT7 [5] = molecular target: T6, 5-HT7 (Homo sapiens, UniProt P34969); assay: Radioligand competition binding assay
# Procedure, shortened: as §1
# 5-HT1D [6] = molecular target: T2, 5-HT1D; assay: Antagonist functional assay; type: cell-based; conditions: read-out: Percent Inhibition of Agonist Response 5-HT1D
# Procedure, shortened: (§2)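 Run by the NIMH PDSP as cell-based antagonist-mode functional assays. Test compounds were applied at 10 μM. The read-out was percent inhibition of the response to an EC90 concentration of a reference agonist; that concentration was determined empirically for each receptor.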
# 5-HT2A [7] = molecular target: T3, 5-HT2A; assay: Antagonist functional assay; type: cell-based; conditions: read-out: Percent Inhibition of Agonist Response 5-HT2A
# Procedure, shortened: as §2
# 5-HT2B [8] = molecular target: T4, 5-HT2B; assay: Antagonist functional assay; type: cell-based; conditions: read-out: Percent Inhibition of Agonist Response 5-HT2B
# Procedure, shortened: as §2
# 5-HT2C [9] = molecular target: T5, 5-HT2C; assay: Antagonist functional assay; type: cell-based; conditions: read-out: Percent Inhibition of Agonist Response 5-HT2C
# Procedure, shortened: as §2
# 5-HT7 [10] = molecular target: T6, 5-HT7; assay: Antagonist functional assay; type: cell-based; conditions: read-out: Percent Inhibition of Agonist Response 5-HT7
# Procedure, shortened: as §2
# 5-HTRs = assay: Agonist functional assays at 5 serotonin receptors; type: cell-based; conditions: 5 receptors where low Ki values were observed; data not shown
# PKC [11] = assay: PKC activation: phosphorylation of PKC substrates by western blot in HeLa cells; type: cell-based, human
# Procedure, shortened: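 HeLa cells were grown in DMEM with 5% FBS and treated 30 min with 4 or 40 μM test compound or 100 nM PMA, with or without 1 h pretreatment with 500 nM bisindolylmaleimide II. In separate runs, a 5-HT2AR agonist (10 μM, 6 h) was given with or without 40 μM antagonist. Lysates (50 μg) were immunoblotted for phospho-(Ser) PKC substrates; four independent experiments were quantified.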
# DGKα [12] = molecular target: T7, DGKα (Rattus norvegicus, UniProt P51556); assay: Kinase assay with purified DGKα and PC:DAG:PS liposomes; type: biochemical; conditions: for Vmax (ATP): ATP-dependent activity, 5 mol% DAG; for Vmax (DAG): DAG-dependent activity, 1 mM ATP; for Decrease of Vmax of purified DGKα: 0.5 mol% drug
# Procedure, shortened: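 Rat FLAG-DGKα was expressed in HeLa cells by adenovirus (72 h) and purified on FLAG M2 beads. Reactions contained buffer B (MOPS pH 7.5), 1 mM CaCl2, 1 mM DTT and 4.75 mM PC:PS:DAG liposomes (5 mol% DAG), with test compound built into the liposomes at 0.5 or 2.0 mol% or added from DMSO. Reactions with [γ32P]-ATP ran 15 min at 25°C. Km and Vmax came from Michaelis-Menten non-linear regression.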
# DGKα [13] = molecular target: T7, DGKα; assay: Kinase assay with HEK 293T cell homogenate over-expressing DGKα; type: biochemical
# Procedure, shortened: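 Each reaction held 5 μg homogenate protein, 2 mM extruded PC:PS:DAG liposomes (10 mol% dioleoyl, dioctanoyl or stearoyl-arachidonoyl DAG), buffer B, 1 mM DTT, 1 mM CaCl2 and 1 mM [γ32P]-ATP, run 20 min at 30°C. Test compounds came from DMSO stocks. 32P-PA was counted, normalized to GFP lysate and to DMSO control; IC50 from log[inhibitor] versus normalized response.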
# DGKβ = DGKβ (Rattus norvegicus, UniProt P49621); assay: Kinase assay with HEK 293T cell homogenate over-expressing DGKβ; type: biochemical; conditions: 20 μM inhibitor, dioleoyl DAG liposomes
# Procedure, shortened: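 Reactions contained 5 μg homogenate, 2 mM liposomes (10 mol% dioleoyl DAG, 40 mol% PS, 50 mol% PC), buffer B, 1 mM DTT, 1 mM CaCl2 and [γ32P]-ATP, 20 min at 30°C. Test compound was added from DMSO. Organic-phase 32P was counted and expressed as percent of DMSO control after subtracting the GFP-lysate background.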
# DGKδ = DGKδ (Homo sapiens, UniProt Q16760); assay: Kinase assay with HEK 293T cell homogenate over-expressing DGKδ; type: biochemical; conditions: 20 μM inhibitor, dioleoyl DAG liposomes
# Procedure, shortened: (§3)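 Reactions without CaCl2 contained 5 μg homogenate, 2 mM liposomes (10 mol% dioleoyl DAG, 40 mol% PS, 50 mol% PC), buffer B, 1 mM DTT and [γ32P]-ATP, 20 min at 30°C. Test compound was added from DMSO. Extracted 32P-lipid was counted, GFP-lysate normalized, and expressed as percent of DMSO control.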
# DGKι = DGKι (Homo sapiens, UniProt O75912); assay: Kinase assay with HEK 293T cell homogenate over-expressing DGKι; type: biochemical
# DGKθ = DGKθ (Homo sapiens, UniProt P52824); assay: Kinase assay with HEK 293T cell homogenate over-expressing DGKθ; type: biochemical; conditions: 20 μM inhibitor, dioleoyl DAG liposomes
# Procedure, shortened: as §3
# PKC [14] = assay: PKC activation: phosphorylation of PKC substrates by western blot in U87 cells; type: cell-based, human; conditions: treatment for 30 min
# Procedure, shortened: (§4)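 Glioblastoma cells were treated 30 min with 4 or 40 μM test compound or 100 nM PMA, with or without 1 h pretreatment with 500 nM bisindolylmaleimide II. Cleared Triton lysates (50 μg) were run on 8.75% SDS-PAGE and probed with phospho-(Ser) PKC substrate antibody, detected by alkaline phosphatase chemiluminescence. Three independent experiments were quantified.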
# PKC [15] = assay: PKC activation: phosphorylation of PKC substrates by western blot in U251 cells; type: cell-based, human; conditions: treatment for 30 min
# Procedure, shortened: as §4
# [16] = cited from earlier work
# T2 sequence (P28221 whole entry, species assumed): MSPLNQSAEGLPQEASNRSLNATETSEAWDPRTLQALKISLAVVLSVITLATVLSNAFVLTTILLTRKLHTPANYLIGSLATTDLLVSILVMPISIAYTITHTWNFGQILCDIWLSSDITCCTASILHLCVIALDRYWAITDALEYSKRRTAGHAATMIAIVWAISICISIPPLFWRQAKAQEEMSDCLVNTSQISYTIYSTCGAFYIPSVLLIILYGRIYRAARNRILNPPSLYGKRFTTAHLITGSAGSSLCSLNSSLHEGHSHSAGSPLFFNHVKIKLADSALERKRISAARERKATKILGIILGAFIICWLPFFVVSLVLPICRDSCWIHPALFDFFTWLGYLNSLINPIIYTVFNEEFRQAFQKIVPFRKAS
# DGKι, sequence (O75912 1-1065 isoform O75912-1): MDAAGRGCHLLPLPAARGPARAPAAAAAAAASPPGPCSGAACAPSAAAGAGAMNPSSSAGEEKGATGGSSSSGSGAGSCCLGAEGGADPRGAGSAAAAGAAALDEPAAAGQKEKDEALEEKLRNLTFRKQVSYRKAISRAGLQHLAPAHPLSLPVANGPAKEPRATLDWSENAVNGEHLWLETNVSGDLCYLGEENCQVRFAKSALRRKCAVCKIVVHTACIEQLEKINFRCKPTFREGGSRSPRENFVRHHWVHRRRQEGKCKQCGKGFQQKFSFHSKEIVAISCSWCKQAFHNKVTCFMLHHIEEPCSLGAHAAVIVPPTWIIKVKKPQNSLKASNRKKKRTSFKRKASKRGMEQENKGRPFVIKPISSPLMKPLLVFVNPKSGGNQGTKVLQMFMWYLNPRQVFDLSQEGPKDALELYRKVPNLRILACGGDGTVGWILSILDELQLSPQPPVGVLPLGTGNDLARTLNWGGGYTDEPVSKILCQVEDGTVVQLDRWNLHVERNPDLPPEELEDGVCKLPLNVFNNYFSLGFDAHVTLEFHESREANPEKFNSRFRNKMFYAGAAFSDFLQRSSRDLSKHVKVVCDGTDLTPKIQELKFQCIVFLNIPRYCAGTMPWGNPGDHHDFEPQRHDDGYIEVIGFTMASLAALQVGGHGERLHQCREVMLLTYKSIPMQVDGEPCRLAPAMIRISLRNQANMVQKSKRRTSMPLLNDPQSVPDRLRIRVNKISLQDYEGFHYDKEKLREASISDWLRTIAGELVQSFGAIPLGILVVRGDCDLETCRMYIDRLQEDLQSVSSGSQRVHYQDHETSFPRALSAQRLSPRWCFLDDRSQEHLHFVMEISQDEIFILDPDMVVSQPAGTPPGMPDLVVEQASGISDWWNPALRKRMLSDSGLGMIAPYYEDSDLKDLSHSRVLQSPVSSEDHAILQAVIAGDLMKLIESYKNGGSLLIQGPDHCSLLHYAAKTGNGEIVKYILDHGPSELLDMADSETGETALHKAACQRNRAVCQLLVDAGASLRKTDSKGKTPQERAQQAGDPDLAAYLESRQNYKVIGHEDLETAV
# T4 sequence (P41595 whole entry, species assumed): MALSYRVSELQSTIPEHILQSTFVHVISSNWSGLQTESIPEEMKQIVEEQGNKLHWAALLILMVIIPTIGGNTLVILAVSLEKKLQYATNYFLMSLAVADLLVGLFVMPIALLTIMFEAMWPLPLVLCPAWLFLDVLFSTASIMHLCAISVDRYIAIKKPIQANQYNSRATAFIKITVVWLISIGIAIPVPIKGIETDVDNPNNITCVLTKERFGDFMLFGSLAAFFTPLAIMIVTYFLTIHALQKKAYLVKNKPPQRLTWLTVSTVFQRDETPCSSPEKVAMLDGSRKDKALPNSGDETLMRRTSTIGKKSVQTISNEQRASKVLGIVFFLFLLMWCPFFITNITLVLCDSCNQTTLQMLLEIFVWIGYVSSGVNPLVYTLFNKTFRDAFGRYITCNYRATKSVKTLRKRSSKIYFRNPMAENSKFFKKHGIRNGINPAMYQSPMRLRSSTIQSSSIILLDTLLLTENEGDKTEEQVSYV
# T3 sequence (P28223 whole entry, species assumed): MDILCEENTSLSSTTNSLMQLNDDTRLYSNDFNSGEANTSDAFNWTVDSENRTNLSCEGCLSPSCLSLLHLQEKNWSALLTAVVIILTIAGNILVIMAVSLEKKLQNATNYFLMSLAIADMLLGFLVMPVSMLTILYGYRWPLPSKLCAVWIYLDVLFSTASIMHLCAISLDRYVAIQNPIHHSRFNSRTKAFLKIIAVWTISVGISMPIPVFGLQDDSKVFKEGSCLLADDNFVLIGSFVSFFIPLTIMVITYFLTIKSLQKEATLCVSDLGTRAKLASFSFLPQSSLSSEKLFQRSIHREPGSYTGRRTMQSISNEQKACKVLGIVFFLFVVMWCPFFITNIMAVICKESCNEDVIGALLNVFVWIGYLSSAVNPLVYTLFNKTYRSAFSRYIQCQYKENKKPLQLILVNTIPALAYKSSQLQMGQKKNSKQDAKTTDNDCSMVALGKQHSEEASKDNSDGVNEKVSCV
# T6 sequence (P34969 whole entry, species assumed): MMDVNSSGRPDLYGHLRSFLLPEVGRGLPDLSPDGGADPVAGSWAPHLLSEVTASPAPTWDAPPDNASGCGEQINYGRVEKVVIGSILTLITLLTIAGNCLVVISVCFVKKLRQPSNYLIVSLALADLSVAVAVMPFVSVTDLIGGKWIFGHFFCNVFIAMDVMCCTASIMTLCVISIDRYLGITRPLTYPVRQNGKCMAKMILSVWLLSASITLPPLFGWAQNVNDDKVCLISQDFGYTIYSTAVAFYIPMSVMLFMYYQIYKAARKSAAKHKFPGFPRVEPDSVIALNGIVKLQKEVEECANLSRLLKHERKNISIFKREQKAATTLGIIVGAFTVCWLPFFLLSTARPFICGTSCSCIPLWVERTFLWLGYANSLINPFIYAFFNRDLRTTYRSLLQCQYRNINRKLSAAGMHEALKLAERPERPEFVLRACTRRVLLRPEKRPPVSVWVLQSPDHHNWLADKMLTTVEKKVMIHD
# T7 sequence (P51556 whole entry): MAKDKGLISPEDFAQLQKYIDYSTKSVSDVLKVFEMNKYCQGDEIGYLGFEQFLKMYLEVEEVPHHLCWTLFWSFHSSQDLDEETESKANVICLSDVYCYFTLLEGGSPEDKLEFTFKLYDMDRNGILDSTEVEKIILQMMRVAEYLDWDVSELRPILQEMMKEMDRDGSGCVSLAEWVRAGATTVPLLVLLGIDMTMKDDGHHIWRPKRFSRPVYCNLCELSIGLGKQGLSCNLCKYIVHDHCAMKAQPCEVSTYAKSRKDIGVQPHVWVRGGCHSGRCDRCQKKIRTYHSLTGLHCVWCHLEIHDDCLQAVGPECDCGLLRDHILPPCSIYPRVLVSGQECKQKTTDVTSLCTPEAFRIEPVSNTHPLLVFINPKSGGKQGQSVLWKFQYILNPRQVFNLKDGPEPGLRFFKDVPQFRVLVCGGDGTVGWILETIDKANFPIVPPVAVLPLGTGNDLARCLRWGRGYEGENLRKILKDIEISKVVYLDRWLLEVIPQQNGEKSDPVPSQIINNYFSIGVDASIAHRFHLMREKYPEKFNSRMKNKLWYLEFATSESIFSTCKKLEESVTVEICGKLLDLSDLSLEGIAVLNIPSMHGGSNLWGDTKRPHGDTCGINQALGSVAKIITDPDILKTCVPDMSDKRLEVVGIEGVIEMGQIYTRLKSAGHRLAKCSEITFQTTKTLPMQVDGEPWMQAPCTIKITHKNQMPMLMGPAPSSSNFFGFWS
# 5-HT6, sequence (P50406 whole entry, species assumed): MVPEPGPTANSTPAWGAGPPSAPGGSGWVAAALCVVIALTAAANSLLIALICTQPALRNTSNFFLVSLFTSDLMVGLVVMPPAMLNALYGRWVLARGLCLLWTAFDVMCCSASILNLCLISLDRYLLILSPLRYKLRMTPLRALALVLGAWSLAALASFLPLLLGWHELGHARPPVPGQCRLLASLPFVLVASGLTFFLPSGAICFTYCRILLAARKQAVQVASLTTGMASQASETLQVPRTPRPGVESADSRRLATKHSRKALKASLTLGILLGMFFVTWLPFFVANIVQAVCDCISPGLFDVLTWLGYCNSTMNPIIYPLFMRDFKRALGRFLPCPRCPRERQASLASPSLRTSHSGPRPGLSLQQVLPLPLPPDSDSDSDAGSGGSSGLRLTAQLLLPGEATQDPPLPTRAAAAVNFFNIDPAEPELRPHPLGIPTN
# 5-HT5A, sequence (P47898 whole entry, species assumed): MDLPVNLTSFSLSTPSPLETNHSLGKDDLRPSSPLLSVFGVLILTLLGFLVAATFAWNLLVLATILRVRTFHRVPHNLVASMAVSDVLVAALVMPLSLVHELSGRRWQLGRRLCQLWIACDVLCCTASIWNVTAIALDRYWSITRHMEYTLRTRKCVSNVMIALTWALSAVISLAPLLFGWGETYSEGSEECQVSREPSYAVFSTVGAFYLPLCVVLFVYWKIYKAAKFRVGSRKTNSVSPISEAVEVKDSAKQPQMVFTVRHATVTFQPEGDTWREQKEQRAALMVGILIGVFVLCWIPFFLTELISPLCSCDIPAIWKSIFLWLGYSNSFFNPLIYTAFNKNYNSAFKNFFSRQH
# 5-HT3, sequence (P46098 24-478, species assumed): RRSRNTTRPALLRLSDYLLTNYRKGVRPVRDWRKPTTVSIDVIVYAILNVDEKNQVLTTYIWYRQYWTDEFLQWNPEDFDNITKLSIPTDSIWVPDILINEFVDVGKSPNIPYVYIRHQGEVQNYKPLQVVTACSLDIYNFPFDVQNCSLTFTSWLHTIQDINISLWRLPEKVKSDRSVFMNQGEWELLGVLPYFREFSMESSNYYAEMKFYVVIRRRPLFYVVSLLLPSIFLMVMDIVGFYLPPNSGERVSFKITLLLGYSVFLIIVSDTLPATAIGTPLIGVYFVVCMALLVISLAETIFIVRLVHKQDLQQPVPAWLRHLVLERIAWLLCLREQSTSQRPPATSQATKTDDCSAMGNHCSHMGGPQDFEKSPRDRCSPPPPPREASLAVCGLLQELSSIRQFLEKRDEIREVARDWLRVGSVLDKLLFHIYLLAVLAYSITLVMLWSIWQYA
smiles,measurement,setting,value
"O=c1c2ccccc2[nH]c(=S)n1CCN1CCC(=C(c2ccc(F)cc2)c2ccc(F)cc2)CC1 [R59949, 3-[2-(4-[bis-(4-fluorophenyl)methylene]-1-piperidinyl)ethyl]-2,3-dihydro-2-thioxo-4(1H)quinazolinone]",Ki,5-HT1A,2000 nM
same,inhibition at 10 µM,5-HT1A; read-out: Percent Inhibition of Binding 5-HT1A,61.1%
same,inhibition at 10 µM,5-HT1B,20.3%
same,Ki,5-HT1D [1],64.5 nM
same,inhibition at 10 µM,5-HT1D [1]; read-out: Percent Inhibition of Binding 5-HT1D,76.7%
same,Ki,5-HT2A [2],9.2 nM
same,inhibition at 10 µM,5-HT2A [2]; read-out: Percent Inhibition of Binding 5-HT2A,94.2%
same,Ki,5-HT2B [3],80 nM
same,inhibition at 10 µM,5-HT2B [3]; read-out: Percent Inhibition of Binding 5-HT2B,96.9%
same,Ki,5-HT2C [4],46 nM
same,inhibition at 10 µM,5-HT2C [4]; read-out: Percent Inhibition of Binding 5-HT2C,72.2%
same,inhibition at 10 µM,5-HT3,0.7%
same,Ki,5-HT5A,3250 nM
same,inhibition at 10 µM,5-HT5A; read-out: Percent Inhibition of Binding 5-HT5A,71.6%
same,Ki,5-HT6,3070 nM
same,inhibition at 10 µM,5-HT6; read-out: Percent Inhibition of Binding 5-HT6,71.8%
same,Ki,5-HT7 [5],681 nM
same,inhibition at 10 µM,5-HT7 [5]; read-out: Percent Inhibition of Binding 5-HT7,82.8%
same,inhibition at 10 µM,5-HT1D [6],136%
same,inhibition at 10 µM,5-HT2A [7],101%
same,inhibition at 10 µM,5-HT2B [8],99.4%
same,inhibition at 10 µM,5-HT2C [9],28.1%
same,inhibition at 10 µM,5-HT7 [10],32.9%
same,Agonist activity at 5-HTRs,5-HTRs,very low to no activity
"CN1CCCC1CCn1cc(C2=C(c3c[nH]c4ccccc34)C(=O)NC2=O)c2ccccc21 (centres unmarked) [bis, bisindolylmaleimide II]",Change in basal PKC activity,PKC [11]; 500 nM bis alone for 1 h,did not see any changes in basal PKC activity
Cc1nc2sccn2c(=O)c1CCN1CCC(=C(c2ccc(F)cc2)c2ccc(F)cc2)CC1 [ritanserin],Vmax (ATP),DGKα [12]; 0.5 mol% drug in liposomes,20 ± 1 nmol/min/mg
same,Vmax (DAG),DGKα [12]; 0.5 mol% drug in liposomes,17 ± 2 nmol/min/mg
same,Decrease of Vmax of purified DGKα,DGKα [12]; in the context of ATP,greater than 50%
same,Decrease of Vmax of purified DGKα,DGKα [12]; in the context of DAG,greater than 50%
same,Vmax (ATP),DGKα [12]; 2.0 mol% drug in liposomes,12 ± 0.01 ^† nmol/min/mg
same,Vmax (DAG),DGKα [12]; 2.0 mol% drug in liposomes,11 ± 2 nmol/min/mg
same,IC50,DGKα [13],~15000 nM
same,"Activity of DGKα, percent of control","DGKα [13]; 20 μM inhibitor, liposomes with dioleoyl DAG, cell homogenate",decreased by about half
same,Potency against DGKα with other DAG species,"DGKα [13]; 20 μM, liposomes containing dioctanoyl or stearoyl arachidonoyl DAG",similarly potent
same,"Activity of DGKβ, percent of control",DGKβ,not detectably inhibited
same,"Activity of DGKδ, percent of control",DGKδ,not detectably inhibited
same,"Activity of DGKι, percent of control","DGKι; 20 μM inhibitor, dioleoyl DAG liposomes, cell homogenate",not detectably inhibited
same,IC50,"DGKι; IC50 for DGKι, cell homogenate, 1 mM ATP, 10 mol% DAG",55000 to 65000 nM and ~60000 nM
same,IC50 for DGKι relative to IC50 for DGKα,DGKι; fold higher than IC50 for DGKα,2–3 fold
same,"Activity of DGKθ, percent of control",DGKθ,not detectably inhibited
same,Increase in phosphorylation of PKC downstream targets,"PKC [11]; 40 μM, 30 min",about 2.5 fold
same,Activation of PKC,PKC [14],activate PKC
same,Activation of PKC,PKC [15],not in U251 cells
same,Adverse side effects,[16],few adverse side effects
same,Oral bioavailability,[16],orally bioavailable
same,half-life,[16]; in humans,approximately 40 hours
"CCCCCCCCCCCCCC(=O)O[C@@H]1[C@@H](C)[C@@]2(O)[C@@H](C=C(CO)C[C@]3(O)C(=O)C(C)=C[C@@H]23)[C@@H]2C(C)(C)[C@]12OC(C)=O [PMA, Phorbol 12-myristate 13-acetate]",Increase in phosphorylation of PKC downstream targets,"PKC [11]; 100 nM PMA, 30 min",greater than 3 fold
O=C(c1ccc(F)cc1)C1CCN(CCn2c(=O)[nH]c3ccccc3c2=O)CC1 [ketanserin],IC50,DGKα [12],264000 nM
same,Effect on TCB-2-induced PKC activation,PKC [11]; 40 μM ketanserin co-treatment with 10 μM TCB-2 for 6 h,inhibited the ability of TCB-2 to activate PKC
same,Activation of PKC,"PKC [11]; 40 μM ketanserin, 30 min",no activation of PKC was observed
same,Activation of PKC,PKC [14],does not activate PKC
same,Activation of PKC,PKC [15],does not activate PKC
COc1cc(Br)c(OC)c2c1[C@H](CN)C2 [TCB-2],PKC activity,PKC [11]; 10 μM TCB-2 for 6 h,significant elevation of PKC activity
